Measured values from ChEMBL document CHEMBL1649117, “GRL-02031, a novel nonpeptidic protease inhibitor (PI) containing a stereochemically defined fused cyclopentanyltetrahydrofuran potent against multi-PI-resistant human immunodeficiency virus type 1 in vitro” (Antimicrob Agents Chemother, 2009).

Legend:
[1] = tested on: Human immunodeficiency virus 1; assay: Ratio of EC50 for HIV1 NL4-3 harboring L10F/L33F/M46I/I47V/Q58E/V82I/I84V/I85V amino acid substitution in protease encoding region to EC50 for HIV1 NL4-3; type: functional
Procedure, shortened: (§1)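 MT-4 cells (10^5/ml) infected with 100 TCID50s of PI-selected HIV-1NL4-3 variants or the parental strain, with or without serial drug concentrations, at 37°C. Day 7 supernatant p24 Gag measured by chemiluminescent enzyme immunoassay. […] Triplicate. Ratio is variant EC50 over wild-type EC50.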

[2] = tested on: Human immunodeficiency virus 1; assay: Antiviral activity against HIV1 NL4-3 harboring L23I/K43I/M46I/I50L/G51A/A71V amino acid substitution in protease encoding region infected in human MT4 cells assessed as inhibition of p24 Gag protein production selected at 1 uM of atazanavir by ELISA; type: functional, organism-based; settings: Human immunodeficiency virus 1, NL4-3, MT4
Procedure, shortened: (§2)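 HIV-1NL4-3 (500 TCID50s) was passaged in MT-4 cells, starting at 0.01–0.03 µM PI and raising the drug generally two- to threefold as virus propagated. Cell-free passage used day-7 supernatants. Variants were then tested in MT-4 cells (10^5/ml) with 100 TCID50s, with or without drug, at 37°C. Day-7 p24 Gag was read by chemiluminescent immunoassay; EC50 vs drug-free control; triplicate.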

[3] = Selectivity index, ratio of CC50 for human MT2 cells to EC50 for HIV1 LAI; type: toxicity, cell-based; settings: read-out: Selectivity Index
[4] = tested on: Human immunodeficiency virus 1; assay: Ratio of EC50 for HIV1 NL4-3 harboring L23I/K43I/M46I/I50L/G51A/A71V amino acid substitution in protease encoding region to EC50 for HIV1 NL4-3; type: functional; procedure, shortened: as §1
[5] = tested on: Human immunodeficiency virus 1; assay: Ratio of EC50 for HIV1 NL4-3 harboring L10F/L24I/M46I/L63P/A71V/G73S/V82T amino acid substitution in protease encoding region to EC50 for HIV1 NL4-3; type: functional; procedure, shortened: as §1
[6] = tested on: Human immunodeficiency virus 1; assay: Ratio of EC50 for HIV1 NL4-3 harboring L10F/D30N/K45I/A71V/T74S amino acid substitution in protease encoding region to EC50 for HIV1 NL4-3; type: functional
[7] = Cytotoxicity against human MT2 cells by MTT assay; type: cell-based
[8] = tested on: Human immunodeficiency virus 1; assay: Antiviral activity against HIV1 A harboring L10I/I15V/E35D/N37E/K45R/I54V/L63P/A71V/V82T/L90M/I93L/C95F in protease encoding region infected in human PHA-PBC assessed as inhibition of p24 Gag protein production by ELISA; type: functional, organism-based; settings: Human immunodeficiency virus 1, A
Procedure, shortened: (§3)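 Phytohemagglutinin-stimulated PBMs (10^6/ml) infected with 50 TCID50s of each primary isolate, cultured with or without drug in 10-fold serial dilutions. On day 7, supernatant p24 Gag was measured by automated chemiluminescent enzyme immunoassay. Triplicate.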

[9] = tested on: Human immunodeficiency virus 1; assay: Ratio of EC50 for HIV1 C harboring L10I/I15V/K20R/L24I/M36I/M46L/I54V/I62V/L63P/K70Q/V82A/L89M in protease encoding region to EC50 for HIV1 ERS104pre; type: functional
[10] = tested on: Human immunodeficiency virus 1; assay: Antiviral activity against HIV1 JSL harboring L10I/L24I/L33F/E35D/M36I/N37S/M46L/I54V/R57K/I62V/L63P/A71V/G73S/82A in protease encoding region infected in human PHA-PBC assessed as inhibition of p24 Gag protein production by ELISA; type: functional, organism-based; settings: Human immunodeficiency virus 1, JSL
Procedure, shortened: (§4)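 Phytohemagglutinin-stimulated PBMs (10^6/ml) infected with 50 TCID50s of each primary isolate, cultured with or without drug in 10-fold serial dilutions. On day 7, supernatant p24 Gag was measured by automated chemiluminescent enzyme immunoassay. […] Triplicate.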

[11] = tested on: Human immunodeficiency virus 1; assay: Antiviral activity against HIV1 NL4-3 harboring M46I/V82F/I84V amino acid substitution in protease encoding region infected in human MT4 cells assessed as inhibition of p24 Gag protein production selected at 5 uM of ritonavir by ELISA; type: functional, organism-based; settings: Human immunodeficiency virus 1, NL4-3, MT4; procedure, shortened: as §2
[12] = tested on: Human immunodeficiency virus 1; assay: Ratio of EC50 for HIV1 JSL harboring L10I/L24I/L33F/E35D/M36I/N37S/M46L/I54V/R57K/I62V/L63P/A71V/G73S/82A in protease encoding region to EC50 for HIV1 ERS104pre; type: functional
[13] = tested on: Human immunodeficiency virus 1; assay: Antiviral activity against HIV1 ERS104pre infected in human PHA-PBC assessed as inhibition of p24 Gag protein production by ELISA; type: functional, organism-based; settings: Human immunodeficiency virus 1, ERS104pre; procedure, shortened: as §3
[14] = tested on: Human immunodeficiency virus 1; assay: Antiviral activity against HIV1 MOKW infected in human PHA-PBC assessed as inhibition of p24 Gag protein production by ELISA; type: functional, organism-based; settings: Human immunodeficiency virus 1, MOKW; procedure, shortened: as §4
[15] = tested on: Human immunodeficiency virus 1; assay: Ratio of EC50 for HIV1 B harboring L10I/I15V/E35D/N37E/K45R/I54V/L63P/A71V/V82T/L90M/I93L/C95F in protease encoding region to EC50 for HIV1 ERS104pre; type: functional
[16] = tested on: Human immunodeficiency virus 1; assay: Antiviral activity against HIV1 NL4-3 harboring L10F/D30N/K45I/A71V/T74S amino acid substitution in protease encoding region infected in human MT4 cells assessed as inhibition of p24 Gag protein production selected at 5 uM of nelfinavir by ELISA; type: functional, organism-based; settings: Human immunodeficiency virus 1, NL4-3, MT4; procedure, shortened: as §2
[17] = tested on: Human immunodeficiency virus 1; assay: Ratio of EC50 for HIV1 NL4-3 harboring M46I/V82F/I84V amino acid substitution in protease encoding region to EC50 for HIV1 NL4-3; type: functional; procedure, shortened: as §1
[18] = tested on: Human immunodeficiency virus 1; assay: Antiviral activity against HIV1 NL4-3 harboring L10I/G48V/I54V/L90M amino acid substitution in protease encoding region infected in human MT4 cells assessed as inhibition of p24 Gag protein production selected at 5 uM of saquinavir by ELISA; type: functional, organism-based; settings: Human immunodeficiency virus 1, NL4-3, MT4; procedure, shortened: as §2
[19] = tested on: Human immunodeficiency virus 1; assay: Antiviral activity against HIV1 NL4-3 harboring L10F/L24I/M46I/L63P/A71V/G73S/V82T amino acid substitution in protease encoding region infected in human MT4 cells assessed as inhibition of p24 Gag protein production selected at 5 uM of indinavir by ELISA; type: functional, organism-based; settings: Human immunodeficiency virus 1, NL4-3, MT4; procedure, shortened: as §2
[20] = tested on: Human immunodeficiency virus 1; assay: Antiviral activity against HIV1 C harboring L10I/I15V/K20R/L24I/M36I/M46L/I54V/I62V/L63P/K70Q/V82A/L89M in protease encoding region infected in human PHA-PBC assessed as inhibition of p24 Gag protein production by ELISA; type: functional, organism-based; settings: Human immunodeficiency virus 1, C; procedure, shortened: as §4
[21] = tested on: Human immunodeficiency virus 1; assay: Antiviral activity against HIV1 MM harboring L10I/K43T/M46L/I54V/L63P/A71V/V82A/L90M/Q92K in protease encoding region infected in human PHA-PBC assessed as inhibition of p24 Gag protein production by ELISA; type: functional, organism-based; settings: Human immunodeficiency virus 1, MM; procedure, shortened: as §4
[22] = tested on: Human immunodeficiency virus 1; assay: Antiviral activity against HIV1 TM harboring L10I/K14R/R41K/M46L/I54V/L63P/A71V/V82A/L90M/I93L in protease encoding region infected in human PHA-PBC assessed as inhibition of p24 Gag protein production by ELISA; type: functional, organism-based; settings: Human immunodeficiency virus 1, TM; procedure, shortened: as §4

With `CC(C)(C)NC(=O)[C@@H]1C[C@@H]2CCCC[C@@H]2CN1C[C@@H](O)[C@H](Cc1ccccc1)NC(=O)[C@H](CC(N)=O)NC(=O)c1ccc2ccccc2n1` the “Ratio EC50” value [1] was 1, the EC50 [2] was 34 nM and the selectivity ratio [3] was 710. For the same compound, the “Ratio EC50” value [4] was 4, the “Ratio EC50” value [5] was 3 and the “Ratio EC50” value [6] was 4. The CC50 [7] was 9900 nM, the EC50 [8] was 100 nM and the “Ratio EC50” value [9] was 4. The EC50 [10] was 320 nM, the EC50 [11] was 10 nM and the “Ratio EC50” value [12] was 36. The EC50 [13] was 9 nM, the EC50 [14] was 4 nM and the “Ratio EC50” value [15] was 33. For the same compound, the EC50 [16] was 28 nM, the “Ratio EC50” value [17] was 1 and the EC50 [18] was greater than 1000 nM. The EC50 [19] was 22 nM.
In the case of `CC(C)CN(C[C@@H](O)[C@H](Cc1ccccc1)NC(=O)O[C@H]1CCOC1)S(=O)(=O)c1ccc(N)cc1`, the “Ratio EC50” value [1] is reported as 8, the EC50 [2] is reported as 180 nM and the selectivity ratio [3] is reported as greater than 3000. The “Ratio EC50” value [4] was 6, the “Ratio EC50” value [5] was 9 and the “Ratio EC50” value [6] was 3. The CC50 [7] was greater than 100000 nM, the EC50 [8] was 160 nM and the “Ratio EC50” value [9] was 9. For the same compound, the EC50 [10] was 660 nM, the EC50 [11] was 430 nM and the “Ratio EC50” value [12] was 26. For the same compound, the EC50 [14] was 15 nM, the “Ratio EC50” value [15] was 12 and the EC50 [16] was 78 nM. For the same compound, the “Ratio EC50” value [17] was 15, the EC50 [18] was 210 nM and the EC50 [20] was 220 nM. It also gave an EC50 [19] of 260 nM and an EC50 [21] of 400 nM.
For `COc1ccc(S(=O)(=O)N(C[C@@H]2CCC(=O)N2)C[C@@H](O)[C@H](Cc2ccccc2)NC(=O)O[C@@H]2C[C@@H]3CCO[C@@H]3C2)cc1`, the “Ratio EC50” value [1] was greater than 43, the EC50 [2] was 33 nM and the selectivity ratio [3] was greater than 3600. The “Ratio EC50” value [4] was 1, the “Ratio EC50” value [5] was 2 and the “Ratio EC50” value [6] was 2. The CC50 [7] was greater than 100000 nM, the EC50 [8] was 14 nM and the EC50 [22] was 26 nM. The “Ratio EC50” value [9] was 1, the EC50 [10] was 43 nM and the EC50 [11] was 77 nM. For the same compound, the “Ratio EC50” value [12] was 2, the EC50 [13] was 27 nM and the EC50 [14] was 26 nM. For the same compound, the “Ratio EC50” value [15] was 1, the EC50 [16] was 36 nM and the “Ratio EC50” value [17] was 3. The EC50 [18] was 140 nM, the EC50 [20] was 27 nM and the EC50 [19] was 47 nM. For the same compound, the EC50 [21] was 41 nM.
With `CC(C)(C)NC(=O)[C@@H]1CN(Cc2cccnc2)CCN1C[C@@H](O)C[C@@H](Cc1ccccc1)C(=O)N[C@H]1c2ccccc2C[C@H]1O.O` the “Ratio EC50” value [1] was 3, the EC50 [2] was 330 nM and the selectivity ratio [3] was 1600. The “Ratio EC50” value [4] was 24, the “Ratio EC50” value [5] was greater than 71 and the “Ratio EC50” value [6] was 19. For the same compound, the EC50 [8] was greater than 1000 nM, the EC50 [22] was greater than 1000 nM and the “Ratio EC50” value [9] was greater than 48. The EC50 [10] was greater than 1000 nM, the EC50 [11] was 300 nM and the “Ratio EC50” value [12] was greater than 48. For the same compound, the EC50 [14] was 19 nM, the “Ratio EC50” value [15] was greater than 48 and the EC50 [16] was 270 nM. For the same compound, the “Ratio EC50” value [17] was 21, the EC50 [18] was greater than 1000 nM and the EC50 [20] was greater than 1000 nM. It also gave an EC50 [19] greater than 1000 nM and an EC50 [21] greater than 1000 nM.
With `Cc1c(O)cccc1C(=O)N[C@@H](CSc1ccccc1)[C@H](O)CN1C[C@H]2CCCC[C@H]2C[C@H]1C(=O)NC(C)(C)C` the “Ratio EC50” value [1] was 1, the EC50 [2] was 210 nM and the “Ratio EC50” value [4] was 12. For the same compound, the “Ratio EC50” value [5] was 36, the “Ratio EC50” value [6] was greater than 56 and the EC50 [8] was 330 nM. The EC50 [22] was greater than 1000 nM, the “Ratio EC50” value [9] was 23 and the EC50 [10] was greater than 1000 nM. The EC50 [11] was 240 nM, the “Ratio EC50” value [12] was greater than 63 and the EC50 [13] was 16 nM. The EC50 [14] was 23 nM, the “Ratio EC50” value [15] was greater than 63 and the EC50 [16] was greater than 1000 nM. The “Ratio EC50” value [17] was 13, the EC50 [18] was 320 nM and the EC50 [20] was 360 nM. For the same compound, the EC50 [19] was 650 nM and the EC50 [21] was greater than 1000 nM.
